Data as given in ChEMBL document CHEMBL3877298, “Discovery of benzimidazole derivatives as modulators of mitochondrial function: A potential treatment for Alzheimer's disease” (Eur J Med Chem, 2017).

How the values were obtained:
CYP1A2 = target: T1, CYP1A2 (Homo sapiens, UniProt P05177); test: Inhibition of recombinant human CYP1A2 expressed in baculosomes coexpressing rabbit NADPH-P450 reudctase assessed as residual activity at 10 uM preincubated for 5 mins followed by substrate and NADP+ addition measured after 20 mins by fluorescence assay relative to control; assay type: ADME; details: read-out: Activity
T1 sequence (P05177 whole entry): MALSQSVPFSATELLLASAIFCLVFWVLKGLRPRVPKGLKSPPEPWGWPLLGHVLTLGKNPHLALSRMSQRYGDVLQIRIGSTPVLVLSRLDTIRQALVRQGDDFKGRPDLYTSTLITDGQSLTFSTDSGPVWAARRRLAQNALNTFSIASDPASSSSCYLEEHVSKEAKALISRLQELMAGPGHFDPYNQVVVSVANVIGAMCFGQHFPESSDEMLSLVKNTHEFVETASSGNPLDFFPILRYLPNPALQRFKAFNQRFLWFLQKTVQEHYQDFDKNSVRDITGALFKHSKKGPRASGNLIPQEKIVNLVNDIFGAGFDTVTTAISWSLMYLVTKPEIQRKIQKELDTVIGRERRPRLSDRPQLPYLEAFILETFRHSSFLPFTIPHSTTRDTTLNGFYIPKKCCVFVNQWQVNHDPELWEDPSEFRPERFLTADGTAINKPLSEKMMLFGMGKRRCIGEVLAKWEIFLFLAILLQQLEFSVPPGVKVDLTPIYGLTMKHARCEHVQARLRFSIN
In short: (§1)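 Vivid CYP450 kit: recombinant human CYP isozyme in Baculosomes with rabbit NADPH-P450 reductase, plus regeneration system (3.3 mM glucose-6-phosphate, 0.3 U/mL G6PDH in 100 mM potassium phosphate, pH 8.0). Mixture preincubated with sample for 5 min at 37 °C. Vivid substrate and 0.1 mM NADP+ were then added, and remaining activity read by fluorescence after 20 min.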

CYP2C19 = CYP2C19 (Homo sapiens, UniProt P33261); test: Inhibition of recombinant human CYP2C19 expressed in baculosomes coexpressing rabbit NADPH-P450 reudctase assessed as residual activity at 10 uM preincubated for 5 mins followed by substrate and NADP+ addition measured after 20 mins by fluorescence assay relative to control; assay type: ADME; details: read-out: Activity; in short: as §1
[1] = AUClast in Sprague-Dawley rat at 10 mg/kg, iv by LC-MS/MS analysis; assay type: ADME, organism-based; design: dose 10 mg/kg, route intravenous, time 0 - last; details: in vivo
In short: (§2)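 Male SD rats, 8 weeks old, given 10 mg/kg intravenously (n = 4). Plasma mixed with carbamazepine internal standard in acetonitrile, vortexed, centrifuged at 10,000×g, and the supernatant analysed by LC-MS/MS. Parameters reported as mean ± SD.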

[2] = target: Translocator protein (Mus musculus) (UniProt P50637); test: (§3) Inhibition of TSPO in mouse HT22 cells assessed as protection against amyloid beta (1 to 42)-induced mitochondrial membrane potential loss by measuring recovery of ATP production at 5 uM preincubated for 10 mins followed by amyloid beta (1 to 42) addition measured after 7 hrs by luciferase reporter gene assay relative to control; assay type: cell-based; design: scale not given: the % may be the effect or the level left; details: HT-22
In short: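 HT22 cells at 7000 per well were given compound (5 µM) for 10 min at 37 °C, then Aβ1-42 (5 µM) or DMSO vehicle, and incubated 7 h. Cells were washed, lysed in 1% Triton X-100, and protein-equalised by BCA. ATP was measured by luciferin/luciferase luminescence and normalised to vehicle.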

[3] = target: Translocator protein (Mus musculus) (UniProt P50637); test: Inhibition of TSPO in mouse HT22 cells assessed as inhibition of amyloid beta (1 to 42)-induced toxicity at 5 uM after 24 hrs by MTT assay relative to control; assay type: cell-based; details: HT-22
In short: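 HT22 cells at 5000 per well were treated with compound (5 µM), with or without Aβ1-42 (5 µM), for 24 h at 37 °C. MTT was added for 2 h, then solubilising solution (10% Triton X-100 in isopropanol with 0.1 M HCl) for 2 h more. Absorbance read at 560 nm; % inhibition normalised to vehicle, and viability taken from compound-only wells.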

Mus musculus = test: Cognition enhancing effect in ICR mouse model of acute Alzheimer's disease assessed as reversal of amyloid beta (1 to 42)-induced cognitive deficit by measuring spatial working memory at 30 mg/kg, ip daily for 6 days measured on day 7 by Y maze spontaneous alteration test relative to control; assay type: functional
In short: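 Male ICR mice (6 weeks, 30–33 g) received Aβ1-42 500 pmol ICV in 10% DMSO/PBS. Compound in 20% cyclodextrin was given at 30 mg/kg daily for 6 days (n = 7 per group). One day later, each mouse explored a three-arm Y-maze for 8 min, and the sequence of arm entries was used to calculate % spontaneous alternation.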

[4] = target: Translocator protein (Mus musculus) (UniProt P50637); test: as §3, with “mitochondrial membrane potential” for “ATP production”, “every 1 hr for 3” for “after 7”, “JC1 staining based fluorescence” for “luciferase reporter gene”; assay type: cell-based; design: scale not given: the % may be the effect or the level left; details: HT-22
In short: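 HT22 cells at 30,000 per well were loaded with 7.5 µM JC-1 in phenol red-free Opti-MEM for 1 h 15 min at 37 °C, then washed. Cells were treated with compound (5 µM) and Aβ1-42 (5 µM); vehicle wells received DMSO. Green (485/535) and red (560/595) fluorescence were read hourly for 3 h. Recovery was normalised between Aβ-damaged (0%) and normal (100%) ratio.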

Translocator protein = Translocator protein (Homo sapiens, UniProt P30536); test: Binding affinity to recombinant human TSPO by SPR assay
In short: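 Biacore T200 at 25 °C with recombinant human TSPO (18 kDa) amine-coupled to a CM5 chip in 10 mM sodium acetate pH 4.5, giving 4000–6000 RU. Compounds from 10 mM DMSO stocks were diluted in PBS-P; running buffer held 1.0% DMSO. Five concentrations, 0.01–5 µM, were injected at 50 µL/min (120 s contact, 300 s dissociation), with blanks and regeneration. KD reported.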

[5] = Terminal half life in Sprague-Dawley rat at 10 mg/kg, po by LC-MS/MS analysis; assay type: ADME, organism-based; details: in vivo, read-out: beta t1/2
In short: (§4)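 Male SD rats, 8 weeks old, acclimatised at least 1 week; compound dissolved at 10 mg/2 mL in N-methyl-2-pyrrolidone/Tween80/water (1:2:7) by 5 min sonication, given 10 mg/kg by oral gavage at 2 mL/kg (n = 5). Heart-puncture blood drawn at 30 min and 3 h, plasma spun and stored at -70 °C. Samples mixed with carbamazepine internal standard in acetonitrile and assayed by LC-MS/MS.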

[6] = Auc (0 to infinity) in Sprague-Dawley rat at 10 mg/kg, iv by LC-MS/MS analysis; assay type: ADME, organism-based; design: dose 10 mg/kg, time infinity, route intravenous; details: in vivo; in short: as §2
[7] = AUC (0 to infinity) in Sprague-Dawley rat at 10 mg/kg, po by LC-MS/MS analysis; assay type: ADME, organism-based; design: dose 10 mg/kg, route oral, time infinity; details: in vivo; in short: as §4
[8] = AUClast in Sprague-Dawley rat at 10 mg/kg, po by LC-MS/MS analysis; assay type: ADME, organism-based; design: dose 10 mg/kg, route oral, time 0 - last; details: in vivo; in short: as §4
[9] = Volume of distribution at steady state in Sprague-Dawley rat at 10 mg/kg, iv by LC-MS/MS analysis; assay type: ADME, organism-based; details: in vivo, read-out: Vdss; in short: as §2
CYP3A4 = CYP3A4 (Homo sapiens, UniProt P08684); test: Inhibition of recombinant human CYP3A4 expressed in baculosomes coexpressing rabbit NADPH-P450 reudctase assessed as residual activity at 10 uM preincubated for 5 mins followed by substrate and NADP+ addition measured after 20 mins by fluorescence assay relative to control; assay type: ADME; details: read-out: Activity; in short: as §1
[10] = Terminal half life in Sprague-Dawley rat at 10 mg/kg, iv by LC-MS/MS analysis; assay type: ADME, organism-based; details: in vivo, read-out: beta t1/2; in short: as §2

Sequence of Translocator protein (Mus musculus) (P50637 whole entry, looked up): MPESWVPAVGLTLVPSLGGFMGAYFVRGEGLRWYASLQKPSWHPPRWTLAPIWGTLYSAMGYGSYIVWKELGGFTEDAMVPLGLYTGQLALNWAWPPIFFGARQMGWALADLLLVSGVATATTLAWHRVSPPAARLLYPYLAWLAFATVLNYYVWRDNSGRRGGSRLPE
Sequence of CYP3A4 (P08684 whole entry): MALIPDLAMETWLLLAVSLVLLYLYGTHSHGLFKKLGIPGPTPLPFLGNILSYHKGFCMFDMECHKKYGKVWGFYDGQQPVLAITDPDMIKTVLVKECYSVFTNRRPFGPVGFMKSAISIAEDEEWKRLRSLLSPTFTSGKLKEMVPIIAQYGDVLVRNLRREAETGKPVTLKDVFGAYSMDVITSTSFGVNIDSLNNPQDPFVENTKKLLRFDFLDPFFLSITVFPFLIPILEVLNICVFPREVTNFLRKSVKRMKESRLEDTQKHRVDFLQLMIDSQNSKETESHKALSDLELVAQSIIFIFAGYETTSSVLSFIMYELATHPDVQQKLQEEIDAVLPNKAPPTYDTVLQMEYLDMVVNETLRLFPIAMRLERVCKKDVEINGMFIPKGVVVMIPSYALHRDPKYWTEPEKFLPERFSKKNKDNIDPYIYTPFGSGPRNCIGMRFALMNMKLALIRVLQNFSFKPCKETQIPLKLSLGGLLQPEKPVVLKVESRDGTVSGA
Sequence of Translocator protein (P30536 whole entry): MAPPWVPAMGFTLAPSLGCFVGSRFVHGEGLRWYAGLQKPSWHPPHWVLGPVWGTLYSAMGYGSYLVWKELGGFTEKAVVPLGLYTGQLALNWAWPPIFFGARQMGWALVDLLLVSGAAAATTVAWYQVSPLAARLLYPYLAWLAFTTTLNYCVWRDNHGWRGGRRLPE
Sequence of CYP2C19 (P33261 whole entry): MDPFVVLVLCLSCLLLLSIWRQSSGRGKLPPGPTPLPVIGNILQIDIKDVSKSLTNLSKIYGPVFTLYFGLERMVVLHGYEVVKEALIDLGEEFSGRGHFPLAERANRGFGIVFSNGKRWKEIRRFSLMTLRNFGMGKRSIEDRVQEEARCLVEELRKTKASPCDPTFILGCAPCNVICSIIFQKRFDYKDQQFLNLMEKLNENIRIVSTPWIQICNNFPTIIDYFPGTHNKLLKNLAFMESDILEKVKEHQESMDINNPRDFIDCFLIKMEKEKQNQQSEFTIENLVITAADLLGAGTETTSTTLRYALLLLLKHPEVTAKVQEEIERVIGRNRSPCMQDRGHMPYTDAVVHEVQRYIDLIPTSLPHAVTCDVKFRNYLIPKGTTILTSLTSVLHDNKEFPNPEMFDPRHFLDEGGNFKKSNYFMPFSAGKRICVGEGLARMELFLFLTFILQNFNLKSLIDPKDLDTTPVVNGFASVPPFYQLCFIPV

Question: Which results are given for `Cc1ccc(C(C)C)cc1NC(=O)Cn1c(Cc2c(Cl)cccc2Cl)nc2ccccc21`?
Answer: activity at 20 min, 10 µM (CYP1A2): 108%; activity at 20 min, 10 µM (CYP2C19): 57.3%; AUC(0-t) [1]: 1750 ng·h/mL; Activity [2]: 95%; inhibition [3]: 30%; Activity (Mus musculus): 72%; Activity [4]: 74%; Kd (Translocator protein): 108 nM; half-life [5]: 1.49 h; AUC(0-inf) [6]: 1850 ng·h/mL; AUC(0-inf) [7]: 136 ng·h/mL; AUC(0-t) [8]: 128 ng·h/mL; Vd [9]: 6.21 L/kg; activity at 20 min, 10 µM (CYP3A4): 224%; half-life [10]: 2.62 h
